Laboratory results taken from ChEMBL document CHEMBL1687909, “Design, synthesis, and biological evaluation of new cinnamic derivatives as antituberculosis agents” (J Med Chem, 2011).
≈ marks a conversion by molar mass, not a printed value. Calls of active or inactive are those of the source. The calls are words filed in the database; no cut-off is given here.

Experiments:
[1] = Selectivity index, ratio of IC50 for human THP1 cells to MIC for Mycobacterium tuberculosis H37Rv; format: functional, THP-1
[2] = system: Mycobacterium tuberculosis; assay: Antituberculosis activity against Mycobacterium tuberculosis H37Rv after 7 days by MTT assay; format: functional; conditions: 168 h
Procedure, shortened: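 Colorimetric MTT microassay: serial 2-fold dilutions from DMSO stocks in Middlebrook 7H9 broth, bacterial suspension in 7H9 added. After 6 days, MTT (1 mg/mL) added; 1 day later solubilization buffer, OD 570 nm. MIC = lowest concentration inhibiting growth, untreated bacilli as growth control.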

[3] = system: THP-1; assay: Cytotoxicity against human THP1 cells after 72 hrs by MTT assay; format: cell-based; conditions: THP-1, 72 h
[4] = system: Mycobacterium tuberculosis; assay: Antimycobacterial activity against Mycobacterium tuberculosis assessed as inhibition of mycolic acid biosynthesis by TLC; format: functional, organism-based
Procedure, shortened: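 Cells saponified in 40% KOH/methoxyethanol overnight at 100 °C, acidified with H2SO4, lipids ether-extracted, fatty acids methylated; methyl esters resolved by silica TLC in dichloromethane, phosphorimaged.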

[5] = system: Mycobacterium tuberculosis; assay: Selectivity ratio of MIC for isoniazid to compound for Mycobacterium tuberculosis MYC5165; format: functional
[6] = system: Mycobacterium tuberculosis; assay: Selectivity ratio of MIC for isoniazid to compound for Mycobacterium tuberculosis 1400; format: functional

Row | Structure (SMILES) | Selectivity Index [1] | MIC [2] | IC50 [3] | also measured
1 | CC(C)=CCOc1ccc(/C=C/C(=O)N/N=c2/[nH]ncc3ccccc23)cc1 | 1 | 21 µM (≈ 7.86 µg/mL) | 26 µM | 
2 | FC(F)(F)Oc1ccc(C2CC2c2nnc3c4ccccc4cnn23)cc1 (racemic) |  | 170 µM (≈ 63 µg/mL) |  | 
3 | COc1ccc(/C=C/C(=O)NNC(=O)c2ccncc2)cc1 | 560 | 0.3 µM (≈ 0.0892 µg/mL) | 168 µM | inhibition [4]: Active
4 | CCOc1ccc(/C=C/C(=O)NNC(=O)c2ccncc2)cc1 |  | 1.3 µM (≈ 0.405 µg/mL) |  | inhibition [4]: Active
5 | CCOc1ccc(/C=C/c2nnc3c4ccccc4cnn23)cc1 |  | 39 µM (≈ 12.3 µg/mL) |  | 
6 | FC(F)(F)COc1ccc(/C=C/c2nnc3c4ccccc4cnn23)cc1 |  | 170 µM (≈ 63 µg/mL) |  | 
7 | NNC(=O)c1ccncc1 [ISONIAZID] | >6081 | 0.6 µM (≈ 0.0823 µg/mL) | > 3650 µM | 
8 | CC(C)=CCC/C(C)=C/COc1ccc(C2CC2c2nnc3c4ccccc4cnn23)cc1 (racemic) |  | 28 µM (≈ 12.3 µg/mL) |  | 
9 | FC(F)(F)COc1ccc(C2CC2c2nnc3c4ccccc4cnn23)cc1 (racemic) |  | 1300 µM (≈ 500 µg/mL) |  | 
10 | CCOc1ccc(C2CC2c2nnc3c4ccccc4cnn23)cc1 (racemic) |  | 378 µM (≈ 125 µg/mL) |  | 
11 | O=C(/C=C/c1ccc(OC(F)(F)F)cc1)N/N=c1/[nH]ncc2ccccc12 |  | 21 µM (≈ 7.86 µg/mL) |  | 
12 | CC(C)=CCC/C(C)=C/COc1ccc(/C=C/C(=O)N/N=c2/[nH]ncc3ccccc23)cc1 | 0.8 | 72 µM (≈ 31.9 µg/mL) | 56 µM | 
13 | CC(C)=CCC/C(C)=C/COc1ccc(/C=C/C(=O)NNC(=O)c2ccncc2)cc1 | 22 | 1.9 µM (≈ 0.797 µg/mL) | 43 µM | inhibition [4]: Active
14 | CC(C)=CCOc1ccc(/C=C/c2nnc3c4ccccc4cnn23)cc1 | 320 | 1.4 µM (≈ 0.499 µg/mL) | 449 µM | Ratio [5]: 1800; Ratio [6]: 100
15 | O=C(/C=C/c1ccc(OCC(F)(F)F)cc1)NNC(=O)c1ccncc1 |  | 2.2 µM (≈ 0.804 µg/mL) |  | inhibition [4]: Active
16 | CCOc1ccc(/C=C/C(=O)N/N=c2/[nH]ncc3ccccc23)cc1 |  | 12 µM (≈ 4.01 µg/mL) |  | 
17 | COc1ccc(/C=C/C(=O)N[C@@H]2CONC2=O)cc1 |  | 950 µM (≈ 249 µg/mL) |  | 
18 | COc1ccc(C2CC2c2nnc3c4ccccc4cnn23)cc1 (racemic) |  | 395 µM (≈ 125 µg/mL) |  | 
19 | CC(C)=CCOc1ccc(/C=C/C(=O)NNC(=O)c2ccncc2)cc1 | 111 | 2.3 µM (≈ 0.808 µg/mL) | 256 µM | inhibition [4]: Active
20 | O=C(/C=C/c1ccc(OC(F)(F)F)cc1)NNC(=O)c1ccncc1 |  | 1.1 µM (≈ 0.386 µg/mL) |  | inhibition [4]: Active
21 | CC(C)=CCC/C(C)=C/COc1ccc(/C=C/c2nnc3c4ccccc4cnn23)cc1 | 13 | 19 µM (≈ 8.07 µg/mL) | 259 µM | 
22 | COc1ccc(/C=C/C(=O)N/N=c2/[nH]ncc3ccccc23)cc1 | 8 | 50 µM (≈ 16 µg/mL) | 437 µM | 
23 | O=C(/C=C/c1ccc(OCC(F)(F)F)cc1)N/N=c1/[nH]ncc2ccccc12 |  | 20 µM (≈ 7.77 µg/mL) |  | 
24 | CC(C)=CCOc1ccc(C2CC2c2nnc3c4ccccc4cnn23)cc1 (racemic) |  | 21 µM (≈ 7.78 µg/mL) |  | 
25 | COc1ccc(/C=C/c2nnc3c4ccccc4cnn23)cc1 | 13 | 53 µM (≈ 16 µg/mL) | 695 µM | 
26 | FC(F)(F)Oc1ccc(/C=C/c2nnc3c4ccccc4cnn23)cc1 |  | 702 µM (≈ 250 µg/mL) |  | 
